The list is not random: actives were taken first. Their share in the collection is about 1.7%.
S1P2 agonist: agonists of human S1P2 receptor. S1P2-expressing cell line, agonist reporter read-out. activation, % at 4.5 µM. actives 0.46% (n = 97,000). O95136; in the data active means activation above about 16%;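 further: 0% = vehicle low control and 100% = maximal reference agonist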
Target sequence (O95136 whole entry, looked up): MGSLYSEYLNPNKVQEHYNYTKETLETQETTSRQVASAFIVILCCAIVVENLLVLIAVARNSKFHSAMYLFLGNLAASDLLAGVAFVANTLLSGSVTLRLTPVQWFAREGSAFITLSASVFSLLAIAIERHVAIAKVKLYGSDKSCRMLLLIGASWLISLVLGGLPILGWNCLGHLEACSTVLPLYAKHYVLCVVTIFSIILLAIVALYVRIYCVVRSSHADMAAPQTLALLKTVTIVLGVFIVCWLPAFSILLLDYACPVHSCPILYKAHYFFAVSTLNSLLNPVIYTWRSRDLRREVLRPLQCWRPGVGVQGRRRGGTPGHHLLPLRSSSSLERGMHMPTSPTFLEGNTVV
GALR2 antag: GALR2 (human) receptor antagonism | GALR2-expressing cells, antagonist mode | inhibition, % at 4 µM | actives 0.39% (n = 140,000) | AID 828; in the data active means inhibition above about 27%;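 further: cells stimulated with galanin 1-16 at roughly its EC80; 0% = agonist challenge control and 100% = basal control without agonist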
S1P2 antag: S1P2 (human) receptor antagonism; O95136; cell-based S1P2 antagonist assay, inhibition at 5 uM; inhibition, % at 5 µM; actives 0.21% (n = 97,000); in the data active means inhibition above about 45%;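 further: CRE beta-lactamase reporter cells expressing human S1P2 stimulated with S1P; 0% = agonist at EC80 alone and 100% = agonist plus reference antagonist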
EphB4 antag: blocks human EphB4 binding to ephrin-B2. P54760. EphB4 LBD / TNYL-RAW-Alexa532 peptide, fluorescence polarization. inhibition, % at 7 µM. actives 0.15% (n = 97,000);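 active means inhibition above the screen-wide mean inhibition plus 3 SD, cut at about 15% in these data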;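 further: 0% = DMSO wells and 100% = excess unlabeled TNYL-RAW peptide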
HIV Rev-RRE inh: HIV Rev-RRE protein-RNA interaction inhibition; P05866; AID 704; actives 0.79% (n = 97,000); inhibition, % at 8 µM; Rev peptide-RRE RNA binding, FRET;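 active means inhibition above the screen-wide mean plus 3 SD, cut at about 35% in these data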;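 further: 0% = median DMSO wells and 100% = median Neomycin B control wells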
Target sequence (P05866 whole entry, looked up): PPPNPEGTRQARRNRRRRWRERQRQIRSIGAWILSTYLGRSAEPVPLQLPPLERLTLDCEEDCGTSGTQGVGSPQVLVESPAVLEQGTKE
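Assay system: Rev peptide and RRE RNA, both fluorescently labelled; times: 5 min preincubation and 15 min binding, 25 °C; detection: FRET, ex 480 nm, em 540 and 671 nm; read-out basis: % inhibition from 671/540 nm acceptor-to-donor ratio, scaled between controls; benchmarks: DMSO low control, neomycin B high control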
GALR2 agonist: agonists of human galanin receptor 2 (GALR2) | AID 803 | actives 0.48% (n = 140,000) | GALR2-expressing cells, agonist activation read-out | activation, % (concentration not given with the values); in the data active means activation above about 5%, passing the limit was not always enough;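 further: 0% = vehicle buffer wells and 100% = reference agonist at full effect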
GALR2 agon conf: GALR2 (human) agonism confirmed | shares compounds with GALR2 agonist | GALR2-expressing cells, agonist activation | activation, % at 5.6 µM | actives 10% (n = 460) | AID 864; in the data active means activation above about 8.4%;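 further: 0% = buffer-only vehicle wells and 100% = full reference agonist response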
BLA activ ctr: counter-screen for GALR2 agonists: beta-lactamase reporter activators | CHO NFAT-bla reporter, beta-lactamase FRET activation | shares compounds with GALR2 agonist | AID 865 | actives 10% (n = 460) | activation, % at 5.6 µM;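 active means activation above the screen-wide mean activation plus 3 SD, cut at about 8% in these data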;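 further: 0% = DMSO with PBS wells and 100% = thapsigargin positive control wells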
Active calls of the source: *.

How did CSC1=NC2(CC(c3ccccc3)Oc3cc(O)ccc32)CC(C)(C)N1 (stereo not drawn) do in these assays?
S1P2 agonist: 0.9; GALR2 antag: -20.2; S1P2 antag: -15.3; EphB4 antag: -10.1; HIV Rev-RRE inh: -2.6; GALR2 agonist: 20.4*; GALR2 agon conf: 9.2*; BLA activ ctr: 78.3*

What do the screens show for `Cc1cc(C)cc(NC(=O)/C(C#N)=C/c2cn(CC(=O)NCc3ccco3)c3ccccc23)c1`?
GALR2 antag: 5.0; GALR2 agonist: 52.1*; GALR2 agon conf: 26.0*; BLA activ ctr: 23.6*

What do the screens show for `Cc1ccsc1C1Nc2ccccc2C(=O)N1O` (stereo not drawn)?
GALR2 antag: -1.0; GALR2 agonist: -1.6

Results for O=C1NC2(CCCCC2)C(=O)N1CCS(=O)(=O)Oc1ccccc1 ?
S1P2 agonist: -1.9; GALR2 antag: -13.7; S1P2 antag: -13.3; EphB4 antag: -0.2; HIV Rev-RRE inh: 4.2; GALR2 agonist: 10.3; GALR2 agon conf: -1.3; BLA activ ctr: -2.7

Results for Cc1cc(C(F)(F)F)nn1Cc1n[nH]c(=S)n1Cc1ccccc1 ?
S1P2 agonist: -2.9; GALR2 antag: 6.9; S1P2 antag: -7.6; EphB4 antag: -6.7; HIV Rev-RRE inh: -1.5; GALR2 agonist: -2.5

How did N#CC1=C(N)OC2=C(CC/C2=C\c2ccccc2Cl)C1c1ccccc1Cl (stereo not drawn) do in these assays?
GALR2 antag: -2.7; GALR2 agonist: 1.0

How did Cc1ccc(C(=O)NC(=S)Nc2ccc(NC(=O)c3cccc(Cl)c3)cc2)cc1 do in these assays?
GALR2 antag: -1.9; GALR2 agonist: 10.1*; GALR2 agon conf: 5.4; BLA activ ctr: 5.0

What do the screens show for `O=C(NCCc1ccccc1)c1ccc(CS(=O)(=O)Cc2ccccc2F)o1`?
S1P2 agonist: -1.0; GALR2 antag: -1.7; S1P2 antag: 2.5; EphB4 antag: 2.2; HIV Rev-RRE inh: 2.8; GALR2 agonist: 9.3; GALR2 agon conf: -0.5; BLA activ ctr: -1.4

Results for CC(=O)c1cc(C)ccc1OC(=O)c1ccco1 ?
S1P2 agonist: -1.5; GALR2 antag: 5.6; S1P2 antag: 11.1; EphB4 antag: 0.1; HIV Rev-RRE inh: 5.3; GALR2 agonist: 11.1*; GALR2 agon conf: -0.7; BLA activ ctr: 1.7

Results for O=S(Cc1cc(Oc2ccccc2)nc(-c2ccccc2)n1)c1ccccc1 (stereo not drawn) ?
S1P2 agonist: -2.3; GALR2 antag: -0.9; S1P2 antag: 9.4; EphB4 antag: 0.8; HIV Rev-RRE inh: 13.3; GALR2 agonist: -2.5

What do the screens show for `Cc1ccc(C2C(C#N)=C(N)Oc3c2c(=O)n(C)c(=O)n3C)cc1` (stereo not drawn)?
S1P2 agonist: -5.8; GALR2 antag: 0.8; S1P2 antag: 4.5; EphB4 antag: -4.7; HIV Rev-RRE inh: 7.4; GALR2 agonist: -2.4

Results for CC1CN(C2CCN(S(=O)(=O)Cc3ccccc3)CC2)CC(C)O1 (stereo not drawn) ?
S1P2 agonist: -0.6; GALR2 antag: -8.6; S1P2 antag: 18.4; EphB4 antag: 4.0; HIV Rev-RRE inh: 7.7; GALR2 agonist: 9.5; GALR2 agon conf: -0.7; BLA activ ctr: -1.8

Results for O=C(OCC(=O)N1N=C(c2ccc(Cl)cc2)CC1c1ccco1)c1ccccc1O (stereo not drawn) ?
S1P2 agonist: -2.5; GALR2 antag: -10.3; S1P2 antag: -30.9; EphB4 antag: -0.5; HIV Rev-RRE inh: 13.8; GALR2 agonist: 0.5

What do the screens show for `COc1cc(C2C(C#N)=C(N)Oc3c2ccc2ccccc32)ccc1OCC(=O)Nc1ccccc1C` (stereo not drawn)?
S1P2 agonist: -3.5; GALR2 antag: 1.5; S1P2 antag: 19.8; EphB4 antag: 7.4; HIV Rev-RRE inh: 0.7; GALR2 agonist: -1.2

Results for CCN1CCCC1CNC(=O)Cn1cccc1C(=O)c1ccccc1 (stereo not drawn) ?
S1P2 agonist: -5.8; GALR2 antag: -4.0; S1P2 antag: 19.1; EphB4 antag: 1.3; HIV Rev-RRE inh: 9.5; GALR2 agonist: -2.2

What do the screens show for `Cc1c(C(=O)N/N=C/c2ccc(-c3ccccc3[N+](=O)[O-])o2)sc(N)c1C#N`?
GALR2 antag: 16.4; GALR2 agonist: 16.1*; GALR2 agon conf: 9.2*; BLA activ ctr: 11.5*

How did CCc1nc2ccccc2c(C(=O)OCc2nnc(-c3ccccc3)o2)c1C do in these assays?
S1P2 agonist: 12.1; GALR2 antag: -6.8; S1P2 antag: -54.0; EphB4 antag: -0.7; HIV Rev-RRE inh: 12.5; GALR2 agonist: -0.5

What do the screens show for `Cc1ccc(C2C(/C=C3/SC(=S)NC3=O)=C(c3cccs3)Oc3ccccc32)cc1` (stereo not drawn)?
S1P2 agonist: -1.8; GALR2 antag: -16.6; S1P2 antag: -25.6; EphB4 antag: 0.0; HIV Rev-RRE inh: 5.5; GALR2 agonist: -2.0

Results for CCOc1ccc(/C=C2/SC(=O)NC2=S)cc1 ?
GALR2 antag: -2.0; GALR2 agonist: -0.3

What do the screens show for `COCC(C)NC(=O)COc1ccc(Cl)cc1Cl` (stereo not drawn)?
S1P2 agonist: -11.4; GALR2 antag: -7.1; S1P2 antag: 8.0; EphB4 antag: -0.8; HIV Rev-RRE inh: 1.0; GALR2 agonist: 10.4; GALR2 agon conf: -0.7; BLA activ ctr: -2.3

How did Brc1ccc(-c2nc(N/N=C/c3cccnc3)c3ccccc3n2)cc1 do in these assays?
S1P2 agonist: -7.0; GALR2 antag: 3.7; S1P2 antag: 7.2; EphB4 antag: -1.3; HIV Rev-RRE inh: 5.1; GALR2 agonist: 76.4*; GALR2 agon conf: 0.0; BLA activ ctr: -1.1

How did CC1CC(C)CN(CCCNC(=O)c2csc3c2CCCC3)C1 (stereo not drawn) do in these assays?
S1P2 agonist: -7.7; GALR2 antag: -7.1; S1P2 antag: -6.9; EphB4 antag: 1.8; HIV Rev-RRE inh: -1.2; GALR2 agonist: 108.0*; GALR2 agon conf: 0.0; BLA activ ctr: -1.2

Results for Cc1ccc(C)c(NC(=O)/C(C#N)=C/c2cn(CC(=O)NCc3ccco3)c3ccccc23)c1 ?
GALR2 antag: -9.3; GALR2 agonist: 69.6*; GALR2 agon conf: 27.4*; BLA activ ctr: 27.5*

What do the screens show for `COc1ccc(-c2nnc(-c3ccc(OCC(C)C)cc3)o2)cc1`?
S1P2 agonist: -2.5; GALR2 antag: -4.1; S1P2 antag: 0.4; EphB4 antag: -3.5; HIV Rev-RRE inh: 0.1; GALR2 agonist: 13.5*; GALR2 agon conf: -1.4; BLA activ ctr: -2.2

How did O=C(NCC1OCCc2ccccc21)c1ccc(NC(=O)c2ccccc2Cl)cc1 (stereo not drawn) do in these assays?
GALR2 antag: 9.9; GALR2 agonist: -1.4

How did COc1ccccc1Oc1cc(-n2nc(C)cc2C)ncn1 do in these assays?
GALR2 antag: -5.2; GALR2 agonist: -0.8

Screening data (PubChem BioAssay)
